Data reported in ChEMBL document CHEMBL3616459, “Antimicrobial peptides with potential for biofilm eradication: synthesis and structure activity relationship studies of battacin peptides” (J Med Chem, 2015).
Converted amounts (≈) assume the structure as drawn. Positions of bridges follow the written chain, without caps; N, C: chain ends. Non-standard residues stand in square brackets, D forms with d. Residues, ends and D or L forms follow the SMILES beside them. *: point of attachment. Myristoyl = CCCCCCCCCCCCCC(=O)*; X1 = CC(C)=CCC/C(C)=C/C(=O)*; dDab = NCC[C@@H](N)C(=O)O; X2 = CCC(C)CCC(O)CC(=O)*; Dab = NCC[C@H](N)C(=O)O

Key:
Escherichia coli = experiment: Antimicrobial activity against Escherichia coli after 24 hrs by spectrophotometry; format: functional
How it was run: (§1)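 Broth microdilution in Luria broth. Overnight culture from a single colony, grown at 28 °C (Ea1501, Psa) or 37 °C (E. coli, S. aureus), adjusted to OD600 0.6. Peptide dissolved in LB with 0.5% acetic acid as a dilution series; 50 μL peptide plus 50 μL culture per well, triplicates.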

[1] = Hemolytic activity in mouse erythrocytes at 100 uM after 1 hr by spectrophotometry; format: ADME, cell-based, Erythrocyte; details: read-out: Activity
How it was run: (§2)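 100 μL peptide (1 μM–1 mM in Tris buffer) plus 100 μL cells, incubated 1 h at 37 °C, triplicates. After centrifugation, supernatant A540 read. Percent hemolysis calculated relative to buffer (0%) and 0.1% Triton X-100 (100%) controls.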

Staphylococcus aureus = experiment: Antimicrobial activity against Staphylococcus aureus after 24 hrs by spectrophotometry; format: functional; how it was run: as §1
Erwinia amylovora [2] = experiment: Antimicrobial activity against Erwinia amylovora 1501 after 24 hrs by spectrophotometry; format: functional; details: Erwinia amylovora, 1501, 24 h; how it was run: as §1
Pseudomonas aeruginosa = experiment: Antimicrobial activity against Pseudomonas aeruginosa after 24 hrs by spectrophotometry; format: functional
Erwinia amylovora [3] = experiment: Antimicrobial activity against streptomycin-resistant Erwinia amylovora after 24 hrs by spectrophotometry; format: functional
How it was run: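 Broth microdilution in Luria broth; overnight culture grown at 28 °C, adjusted to OD600 0.6, mixed 1:1 with a dilution series of peptide prepared in LB containing 0.5% acetic acid. Three replicates per concentration.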

[4] = Antimicrobial activity against Pseudomonas syringae pv. actinidiae 16027 after 24 hrs by spectrophotometry; format: functional; details: Pseudomonas syringae, 16027, 24 h; how it was run: as §1
[5] = Hemolytic activity in mouse erythrocytes at 100 uM to 1 mM after 1 hr by spectrophotometry; format: ADME, cell-based, Erythrocyte; details: read-out: Activity; how it was run: as §2

| Molecule | MIC (Escherichia coli) | hemolysis at 1 h, 100 µM [1] | MIC (Staphylococcus aureus) | MIC (Erwinia amylovora [2]) | MIC (Pseudomonas aeruginosa) | MIC (Erwinia amylovora [3]) | MIC [4] | hemolysis at 1 h, 100 µM [5] |
| --- | --- | --- | --- | --- | --- | --- | --- | --- |
| CC(C)C[C@@H]1NC(=O)[C@H](CCN)NC(=O)[C@H](CCN)NC(=O)[C@@H](Cc2ccccc2)NC(=O)[C@H](CC(C)C)NC(=O)[C@H](CCN)NC(=O)[C@@H](NC(=O)[C@@H](CCN)NC(=O)OCC2c3ccccc3-c3ccccc32)CCNC1=O | 19 µM (≈ 20.8 µg/mL) | 41% | 2 µM (≈ 2.19 µg/mL) | 19 µM (≈ 20.8 µg/mL) | 2 µM (≈ 2.19 µg/mL) | 32 µM (≈ 35.1 µg/mL) | 19 µM (≈ 20.8 µg/mL) |  |
| CCC(C)CCC(=O)N[C@H](CCN)C(=O)N[C@H]1CCNC(=O)[C@H](CC(C)C)NC(=O)[C@H](CCN)NC(=O)[C@H](CCN)NC(=O)[C@@H](Cc2ccccc2)NC(=O)[C@H](CC(C)C)NC(=O)[C@H](CCN)NC1=O (some centres undefined) | 15 µM (≈ 14.8 µg/mL) |  | 101 µM (≈ 99.6 µg/mL) | 15 µM (≈ 14.8 µg/mL) | 2.5 µM (≈ 2.47 µg/mL) | 25 µM (≈ 24.7 µg/mL) | 5 µM (≈ 4.93 µg/mL) | 2.02% |
| CC(C)=CCC/C(C)=C/C(=O)N[C@H](CCN)C(=O)N[C@H]1CCNC(=O)[C@H](CC(C)C)NC(=O)[C@H](CCN)NC(=O)[C@H](CCN)NC(=O)[C@@H](Cc2ccccc2)NC(=O)[C@H](CC(C)C)NC(=O)[C@H](CCN)NC1=O | 98 µM (≈ 100 µg/mL) |  | 98 µM (≈ 100 µg/mL) | 98 µM (≈ 100 µg/mL) | 10 µM (≈ 10.2 µg/mL) | 488 µM (≈ 500 µg/mL) | 49 µM (≈ 50.2 µg/mL) |  |
| CCCCCCCCCCCCCC(=O)N[C@H](CCN)C(=O)N[C@H]1CCNC(=O)[C@H](CC(C)C)NC(=O)[C@H](CCN)NC(=O)[C@H](CCN)NC(=O)[C@@H](Cc2ccccc2)NC(=O)[C@H](CC(C)C)NC(=O)[C@H](CCN)NC1=O | 92 µM (≈ 99.8 µg/mL) |  | 92 µM (≈ 99.8 µg/mL) | 92 µM (≈ 99.8 µg/mL) | 92 µM (≈ 99.8 µg/mL) | 23 µM (≈ 24.9 µg/mL) | 46 µM (≈ 49.9 µg/mL) |  |
| CCCCCCCCCCCCCC(=O)N[C@H](CCCCN)C(=O)N[C@H]1CCCCNC(=O)[C@H](CC(C)C)NC(=O)[C@H](CCCCN)NC(=O)[C@H](CCCCN)NC(=O)[C@@H](Cc2ccccc2)NC(=O)[C@H](CC(C)C)NC(=O)[C@H](CCCCN)NC1=O | 81 µM (≈ 99.2 µg/mL) |  | 81 µM (≈ 99.2 µg/mL) | 81 µM (≈ 99.2 µg/mL) | 409 µM (≈ 501 µg/mL) | 20 µM (≈ 24.5 µg/mL) | 12 µM (≈ 14.7 µg/mL) |  |
| CCC(C)CCC(=O)N[C@H](CCN)C(=O)N[C@@H](CCN)C(=O)N[C@@H](CCN)C(=O)N[C@@H](CC(C)C)C(=O)N[C@H](Cc1ccccc1)C(=O)N[C@@H](CCN)C(=O)N[C@@H](CCN)C(=O)N[C@@H](C)C(=O)O (some centres undefined) | 15 µM (≈ 14.4 µg/mL) |  | 5 µM (≈ 4.81 µg/mL) |  | 5 µM (≈ 4.81 µg/mL) |  | 10 µM (≈ 9.62 µg/mL) |  |
| CCC(C)CCC(=O)N[C@H](CCN)C(=O)N[C@@H](CCN)C(=O)N[C@@H](CCN)C(=O)N[C@@H](CC(C)C)C(=O)N[C@H](Cc1ccccc1)C(=O)N[C@@H](CCN)C(=O)N[C@@H](C)C(=O)N[C@@H](CC(C)C)C(=O)O (some centres undefined) | 5 µM (≈ 4.88 µg/mL) |  | 5 µM (≈ 4.88 µg/mL) |  | 5 µM (≈ 4.88 µg/mL) |  | 2.5 µM (≈ 2.44 µg/mL) |  |
| CCC(C)CCC(=O)N[C@H](CCN)C(=O)N[C@@H](CCN)C(=O)N[C@@H](CCN)C(=O)N[C@@H](CC(C)C)C(=O)N[C@H](Cc1ccccc1)C(=O)N[C@@H](C)C(=O)N[C@@H](CCN)C(=O)N[C@@H](CC(C)C)C(=O)O (some centres undefined) | 100 µM (≈ 97.5 µg/mL) |  | 500 µM (≈ 488 µg/mL) |  | 50 µM (≈ 48.8 µg/mL) |  | 100 µM (≈ 97.5 µg/mL) |  |
| CCC(C)CCC(=O)N[C@H](CCN)C(=O)N[C@@H](CCN)C(=O)N[C@@H](CCN)C(=O)N[C@@H](CC(C)C)C(=O)N[C@@H](C)C(=O)N[C@@H](CCN)C(=O)N[C@@H](CCN)C(=O)N[C@@H](CC(C)C)C(=O)O (some centres undefined) | 25 µM (≈ 23.2 µg/mL) |  | 25 µM (≈ 23.2 µg/mL) |  | > 1000 µM |  | > 1000 µM |  |
| CCC(C)CCC(=O)N[C@H](CCN)C(=O)N[C@@H](CCN)C(=O)N[C@@H](CCN)C(=O)N[C@@H](C)C(=O)N[C@H](Cc1ccccc1)C(=O)N[C@@H](CCN)C(=O)N[C@@H](CCN)C(=O)N[C@@H](CC(C)C)C(=O)O (some centres undefined) | 500 µM (≈ 481 µg/mL) |  | > 1000 µM |  | > 1000 µM |  | > 1000 µM |  |
| CCC(C)CCC(=O)N[C@H](CCN)C(=O)N[C@@H](CCN)C(=O)N[C@@H](C)C(=O)N[C@@H](CC(C)C)C(=O)N[C@H](Cc1ccccc1)C(=O)N[C@@H](CCN)C(=O)N[C@@H](CCN)C(=O)N[C@@H](CC(C)C)C(=O)O (some centres undefined) | 25 µM (≈ 24.4 µg/mL) |  | 25 µM (≈ 24.4 µg/mL) |  | 10 µM (≈ 9.75 µg/mL) |  | 25 µM (≈ 24.4 µg/mL) |  |
| CCC(C)CCC(=O)N[C@H](CCN)C(=O)N[C@@H](C)C(=O)N[C@@H](CCN)C(=O)N[C@@H](CC(C)C)C(=O)N[C@H](Cc1ccccc1)C(=O)N[C@@H](CCN)C(=O)N[C@@H](CCN)C(=O)N[C@@H](CC(C)C)C(=O)O (some centres undefined) | 25 µM (≈ 24.4 µg/mL) |  | 2.5 µM (≈ 2.44 µg/mL) |  | 2.5 µM (≈ 2.44 µg/mL) |  | 2.5 µM (≈ 2.44 µg/mL) |  |
| CCC(C)CCC(=O)N[C@@H](C)C(=O)N[C@@H](CCN)C(=O)N[C@@H](CCN)C(=O)N[C@@H](CC(C)C)C(=O)N[C@H](Cc1ccccc1)C(=O)N[C@@H](CCN)C(=O)N[C@@H](CCN)C(=O)N[C@@H](CC(C)C)C(=O)O (some centres undefined) | 500 µM (≈ 488 µg/mL) |  | > 1000 µM |  | 25 µM (≈ 24.4 µg/mL) |  | 100 µM (≈ 97.5 µg/mL) |  |
| CC(C)CCCC(=O)N[C@H](CCN)C(=O)N[C@@H](CCN)C(=O)N[C@@H](CC(C)C)C(=O)N[C@H](Cc1ccccc1)C(=O)N[C@@H](CCN)C(N)=O | 10 µM (≈ 6.9 µg/mL) |  | 2.5 µM (≈ 1.72 µg/mL) |  | 1 µM (≈ 0.69 µg/mL) |  | 1 µM (≈ 0.69 µg/mL) | 1.14% |
| CC(C)C[C@H](NC(=O)[C@H](CCN)NC(=O)[C@H](CCN)NC(=O)[C@@H](Cc1ccccc1)NC(=O)[C@H](CC(C)C)NC(=O)[C@H](CCN)NC(=O)[C@H](CCN)NC(=O)[C@H](N)CCN)C(N)=O (H-[dDab][Dab][Dab]L[dF][Dab][Dab]L-NH2) | 100 µM (≈ 89.1 µg/mL) |  | > 1000 µM |  | 2.5 µM (≈ 2.23 µg/mL) |  | 5 µM (≈ 4.46 µg/mL) |  |
| CCCCCCCCCCCCCC(=O)N[C@H](CCN)C(=O)N[C@@H](CCN)C(=O)N[C@@H](CCN)C(=O)N[C@@H](CC(C)C)C(=O)N[C@H](Cc1ccccc1)C(=O)N[C@@H](CCN)C(=O)N[C@@H](CCN)C(=O)N[C@@H](CC(C)C)C(N)=O (Myristoyl-[dDab][Dab][Dab]L[dF][Dab][Dab]L-NH2) | 5 µM (≈ 5.51 µg/mL) |  | 5 µM (≈ 5.51 µg/mL) | 9 µM (≈ 9.91 µg/mL) | 14 µM (≈ 15.4 µg/mL) | 14 µM (≈ 15.4 µg/mL) | 14 µM (≈ 15.4 µg/mL) | 76.9% |
| CCCCCCCCCCCCCC(=O)N[C@H](CCCCN)C(=O)N[C@@H](CCCCN)C(=O)N[C@@H](CCCCN)C(=O)N[C@@H](CC(C)C)C(=O)N[C@H](Cc1ccccc1)C(=O)N[C@@H](CCCCN)C(=O)N[C@@H](CCCCN)C(=O)N[C@@H](CC(C)C)C(N)=O (Myristoyl-[dK]KKL[dF]KKL-NH2) | 12 µM (≈ 14.9 µg/mL) |  | 1 µM (≈ 1.24 µg/mL) | 12 µM (≈ 14.9 µg/mL) | 12 µM (≈ 14.9 µg/mL) | 12 µM (≈ 14.9 µg/mL) | 12 µM (≈ 14.9 µg/mL) |  |
| CC(C)=CCC/C(C)=C/C(=O)N[C@H](CCN)C(=O)N[C@@H](CCN)C(=O)N[C@@H](CCN)C(=O)N[C@@H](CC(C)C)C(=O)N[C@H](Cc1ccccc1)C(=O)N[C@@H](CCN)C(=O)N[C@@H](CCN)C(=O)N[C@@H](CC(C)C)C(N)=O (X1-[dDab][Dab][Dab]L[dF][Dab][Dab]L-NH2) | 24 µM (≈ 25 µg/mL) |  | 48 µM (≈ 50 µg/mL) | 24 µM (≈ 25 µg/mL) | 48 µM (≈ 50 µg/mL) | 48 µM (≈ 50 µg/mL) | 14 µM (≈ 14.6 µg/mL) |  |
| CCC(C)CCC(O)CC(=O)N[C@H](CCN)C(=O)N[C@H]1CCNC(=O)[C@H](CC(C)C)NC(=O)[C@H](CCN)NC(=O)[C@H](CCN)NC(=O)[C@@H](Cc2ccccc2)NC(=O)[C@H](CC(C)C)NC(=O)[C@H](CCN)NC1=O (some centres undefined) (X2-[dDab][Dab][Dab]L[dF][Dab][Dab]L; lactam 2-C) | 10 µM (≈ 10.3 µg/mL) |  | > 50 µM | 24 µM (≈ 24.7 µg/mL) | 5 µM (≈ 5.15 µg/mL) | 24 µM (≈ 24.7 µg/mL) | 5 µM (≈ 5.15 µg/mL) |  |
| CN[C@@H]1[C@H](O[C@H]2[C@H](O[C@H]3[C@H](O)[C@@H](O)[C@H](N=C(N)N)[C@@H](O)[C@@H]3N=C(N)N)O[C@@H](C)[C@]2(O)C=O)O[C@@H](CO)[C@H](O)[C@H]1O [STREPTOMYCIN] | 1 µM (≈ 0.582 µg/mL) |  |  | 1 µM (≈ 0.582 µg/mL) |  | 500 µM (≈ 291 µg/mL) | 1 µM (≈ 0.582 µg/mL) |  |
| GENTAMICIN |  |  | 2.5 µM |  | < 1 µM |  |  |  |
